The list is not random: actives were taken first. Their share in the collection is about 1%.
PREPL inh: human PREPL enzyme inhibition; Q4J6C6; recombinant PREPL, fluorescence polarization activity-based probe; inhibition, % at 5.96 µM; 320,000 tested, 0.68% active; in the data active means inhibition above about 43%
LYPLA2 counter: blocks human lysophospholipase 2, a PME1 counter-screen. O95372. recombinant LYPLA2, FP-Rh probe fluorescence polarization. inhibition, % at 5.9 µM. 320,000 tested, 0.38% active;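 active means inhibition above the screen-wide mean plus 3 SD, limit set per campaign, cut at about 26% in these data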
procasp7 counter: counter-screen: procaspase-7 (human) activation; P55210; recombinant procaspase-7, Ac-DEVD-pNA absorbance 405 nm; D23A/D198A/D206A triple mutant, cannot self-cleave; scale: DMSO 0, 5 µM enzyme 100; activation, % at 8.5 µM; 330,000 tested, 0.093% active; AID 463210;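 active means percent activation above the screen-wide mean plus 3 SD, cut at about 25% in these data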
Target sequence (P55210 whole entry D23A/D198A/D206A): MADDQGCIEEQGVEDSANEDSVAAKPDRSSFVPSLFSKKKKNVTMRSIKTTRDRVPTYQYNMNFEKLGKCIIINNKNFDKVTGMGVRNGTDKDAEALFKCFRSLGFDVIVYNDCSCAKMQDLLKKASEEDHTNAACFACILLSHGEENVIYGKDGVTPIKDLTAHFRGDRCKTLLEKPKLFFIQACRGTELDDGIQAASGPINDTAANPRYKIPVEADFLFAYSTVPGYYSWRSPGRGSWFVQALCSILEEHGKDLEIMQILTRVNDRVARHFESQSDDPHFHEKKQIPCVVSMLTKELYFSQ
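System: Procaspase-7 triple mutant (PC-7 D3A); measure: % activation from two-timepoint absorbance difference, scaled to controls; times: 1 h compound preincubation, 2 h substrate cleavage, 25 °C; also added: Ac-DEVD-pNA substrate, 400 µM as added; measured by: Epi-absorbance of released pNA at 405 nm, two timepoints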
proCasp3 act: activates human procaspase-3. P42574. recombinant procaspase-3 D3A, Ac-DEVD-pNA absorbance 405 nm. activation, % at 8.5 µM. 330,000 tested, 0.11% active;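 active means activation above the mean of all tested compounds plus 3 SD, cut at about 21% in these data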
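Assay system – Procaspase-3 D3A mutant, all three cleavage aspartates alanine · Controls – DMSO-only low control, 5 µM PC-3 D3A high control · Schedule – 1 h compound preincubation, 2 h substrate hydrolysis at 25 °C · Signal – 405 nm absorbance of p-nitroaniline, reads at 0 and 120 min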
LYPLA1 counter: counter-screen for PME1 inhibitors: inhibitors of human LYPLA1 | O75608 | recombinant LYPLA1, FP-Rh probe fluorescence polarization | inhibition, % at 5.9 µM | 320,000 tested, 0.16% active;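 active means inhibition above the mean of all tested compounds plus 3 SD, set per campaign, cut at about 14% in these data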;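 further: inhibitors block serine hydrolase probe labeling of LYPLA1 so polarization falls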
Target sequence (O75608 whole entry, looked up): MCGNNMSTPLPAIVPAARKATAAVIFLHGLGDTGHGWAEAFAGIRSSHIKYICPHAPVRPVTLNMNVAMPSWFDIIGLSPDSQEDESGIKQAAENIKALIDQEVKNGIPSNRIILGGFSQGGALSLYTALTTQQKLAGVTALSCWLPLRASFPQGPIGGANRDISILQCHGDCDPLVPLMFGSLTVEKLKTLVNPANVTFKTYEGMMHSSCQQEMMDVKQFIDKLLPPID
LYPLA1 conf: LYPLA1 (human) inhibition, confirmation counter-screen; AID 2233; 480 tested, 69% active; inhibition, % at 5.9 µM; shares compounds with LYPLA1 counter; recombinant LYPLA1, FP-Rh probe fluorescence polarization;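 active means mean inhibition across replicates above the hit cutoff set in the primary screen, cut at about 15% in these data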;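 further: loss of FP-Rh probe labeling of LYPLA1 seen as lower polarization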
LYPLA2 conf: LYPLA2 (human) inhibition, confirmation counter-screen; shares compounds with LYPLA2 counter; recombinant LYPLA2, FP-Rh probe fluorescence polarization; inhibition, % at 5.9 µM; 1,100 tested, 72% active;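 active means mean inhibition across replicates above the hit cutoff set in the primary screen, cut at about 26% in these data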;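 further: blocked labeling of the enzyme by serine hydrolase FP-Rh probe lowers polarization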
Large screens that a line does not name were inactive (follow-up assays come after a bar, where shown).

COc1ccc(-c2cn3cc(C(F)(F)F)cc(Cl)c3n2)cc1	none
CN1Cc2c(N3CCOCC3)nc3sc(C#N)c(N)c3c2CC1(C)C	none
CN(C)c1ccc(S(=O)(=O)NCC(=O)N2CCN(c3ccccc3)CC2)cc1[N+](=O)[O-]	LYPLA2 counter 28, LYPLA1 counter 18 | LYPLA1 conf 24 | LYPLA2 conf 26
CC(=O)N1CCC2(CC1)C/C(=N\NC(=S)Nc1ccc(C)cc1)c1cc(O)ccc1O2	LYPLA2 counter 50, LYPLA1 counter 22 | LYPLA1 conf 31 | LYPLA2 conf 54
Cc1ccc(CN2CCN(/N=C/C=C/c3ccccc3[N+](=O)[O-])CC2)cc1	LYPLA2 counter 71, LYPLA1 counter 33 | LYPLA1 conf 53 | LYPLA2 conf 77
CCCCn1c(NS(=O)(=O)c2ccccc2)c(S(=O)(=O)c2ccc(C)cc2)c2nc3ccccc3nc21	LYPLA2 counter 56, LYPLA1 counter 64 | LYPLA1 conf 82 | LYPLA2 conf 91
CC(=O)Nc1ccc(Nc2c3c4c(cccc4n(C)c2=O)C(=O)c2ccccc2-3)cc1	LYPLA2 counter 29, LYPLA1 counter 21 | LYPLA1 conf inactive | LYPLA2 conf inactive
COc1ccc(CC(C)N2CCN(Cc3ccccc3)CC2)cc1OC (stereo not given)	LYPLA2 counter 28, LYPLA1 counter 25 | LYPLA1 conf inactive | LYPLA2 conf inactive
C=CCOc1ccc(/C=C2\C(=N)N3N=C(S(=O)(=O)CC)SC3=NC2=O)cc1OC	none
COc1ccc2c(c1)C(=O)[C@H](O)[C@@H](c1ccc(OC)c(Br)c1)O2	LYPLA2 counter 93, LYPLA1 counter 44 | LYPLA1 conf 41 | LYPLA2 conf 93
Cc1ccsc1C=Nc1ccc(O)cc1	LYPLA2 counter 40, LYPLA1 counter 38 | LYPLA1 conf inactive | LYPLA2 conf inactive
CCOc1ccc(C(c2c(O)nc(SC)[nH]c2=O)c2c(O)nc(SC)[nH]c2=O)cc1	none
Nc1ccc2nn(-c3cccc4ccccc34)nc2c1	none
C=CCn1c(NC(=O)c2ccccc2Cl)c(C#N)c2nc3ccccc3nc21	LYPLA2 counter 50, LYPLA1 counter 39 | LYPLA1 conf inactive | LYPLA2 conf 86
COc1ccc(OCC(O)CN2CCC(CN3C(=O)c4cccc5cccc(c45)C3=O)CC2)cc1 (stereo not given)	LYPLA2 counter 69, LYPLA1 counter 20 | LYPLA1 conf 23 | LYPLA2 conf 69
CCCCN1C2CCCC1CC(NC(=O)c1ccc(OC)c(OC)c1)C2 (stereo not given)	none
Cn1c(C(O)c2ccc3c(c2)OCO3)nc2ccccc21 (stereo not given)	none
CCNc1ccc2noc3c2c1C(=O)c1ccccc1-3	PREPL inh 107, LYPLA2 counter 118, LYPLA1 counter 108 | LYPLA1 conf 108 | LYPLA2 conf 112
COc1ccc(C(=O)NC(=S)Nc2cccc(NC(=O)c3ccco3)c2)cc1[N+](=O)[O-]	LYPLA2 counter 48, LYPLA1 counter 37 | LYPLA1 conf inactive | LYPLA2 conf inactive
COc1ccc(C(=O)Nc2ccc(N3CCN(C)CC3)cc2)cc1[N+](=O)[O-]	none
CC(C)(C)OC(=O)NCCCCCc1nnc(SCc2c(F)cccc2Cl)o1	LYPLA2 counter 40, LYPLA1 counter 25 | LYPLA1 conf 41 | LYPLA2 conf 44
CCCCNc1c2c3c(cccc3n(C)c1=O)C(=O)c1ccccc1-2	LYPLA2 counter 54, LYPLA1 counter 42 | LYPLA1 conf 39 | LYPLA2 conf 37
C=CCn1c(CNC(=O)c2cccs2)nnc1SCc1ccc(Cl)cc1Cl	none
O=C1CC(c2ccc3ccccc3c2)NN1 (stereo not given)	none
O=C(CCCCn1c(=O)[nH]c2ccccc2c1=O)N1CCN(c2cccc(C(F)(F)F)c2)CC1	LYPLA2 counter 83, LYPLA1 counter 20 | LYPLA1 conf 22 | LYPLA2 conf 73
CC(C)N(C(=O)Nc1ccc2nsnc2c1)C(C)C	LYPLA2 counter 73, LYPLA1 counter 71 | LYPLA1 conf inactive | LYPLA2 conf 31
Cn1c2ccccc2c(=O)c2cc(C#Cc3ccccn3)ccc21	none
CCOC(=O)C1(C)C=C(Nc2ccc(C)cc2)C(=O)N1c1ccc(C)cc1 (stereo not given)	LYPLA2 counter 26.8 | LYPLA2 conf inactive
CCc1ccc(NC(=S)N(CCN2CCCCC2)Cc2ccco2)cc1	none
CC1(C)OC(c2ccccc2)=C/C(=C/C=C2C(=O)c3ccccc3C2=O)O1	none
CC(=O)Oc1ccc(C(=O)O)cc1OC(C)=O	none
c1ccc(Oc2ccc(-c3ccnc4nc(N5CCOCC5)nn34)cc2)cc1	none
O=[N+]([O-])c1ccc(Sc2cccc3cccnc23)cc1	LYPLA2 counter 27.6 | LYPLA2 conf inactive
COc1ccc(N2CCN(C(=O)CCCCCn3c(=O)[nH]c4ccsc4c3=O)CC2)cc1	LYPLA2 counter 27, LYPLA1 counter 19 | LYPLA1 conf 46 | LYPLA2 conf 29
COc1ccc(CC(C)N2CCN(c3ccccc3OC)CC2)cc1OC (stereo not given)	none
CC(=O)N1CCN(c2ccc(NC(=S)NC(=O)c3ccc(C)c([N+](=O)[O-])c3)cc2)CC1	LYPLA2 counter 43, LYPLA1 counter 20 | LYPLA1 conf 32 | LYPLA2 conf 56
Cc1ccc(C)c(C(=O)CCC(=O)N2CCN(c3cccc(C(F)(F)F)c3)CC2)c1	LYPLA2 counter 57, LYPLA1 counter 37 | LYPLA1 conf 44 | LYPLA2 conf 64
CCOc1ccc(-c2n[nH]c(C(=O)NN)c2C)cc1	none
COc1ccc(NC(=O)C2CCN(c3cnccn3)CC2)cc1OC	none
COC(=O)Cn1c(=NC(=O)c2ccc(S(=O)(=O)N3CCOCC3)cc2)sc2cc(S(N)(=O)=O)ccc21	none
O=c1oc2cc(O)ccc2cc1-c1ccccc1	none
Nc1ccccc1-c1nc2ccccc2s1	none
CCC(NC(=O)c1[nH]c(C)c(C(C)=O)c1C)c1ccc(Br)cc1 (stereo not given)	none
COc1ccc(C(=O)NC(=S)Nc2ccc(N3CCN(C(C)=O)CC3)cc2)cc1[N+](=O)[O-]	LYPLA2 counter 70, LYPLA1 counter 55 | LYPLA1 conf 63 | LYPLA2 conf 75
COc1ccc(NC(=S)Nc2ccc3nsnc3c2)cc1	LYPLA2 counter 86, LYPLA1 counter 61 | LYPLA1 conf inactive | LYPLA2 conf inactive
O=C(NNC(=O)c1ccccc1C(=O)O)c1cc2ccccc2o1	none

Source: PubChem (The Scripps Research Institute Molecular Screening Center)
